Activity calls are given as the source filed them. The rule behind the calls is not given here. A value given as a limit tells only on which side of the number the result lay.

The source of these data is ChEMBL document CHEMBL4043109, “Dual inhibitors of the human blood-brain barrier drug efflux transporters P-glycoprotein and ABCG2 based on the antiviral azidothymidine” (Bioorg Med Chem, 2017).

Series [1] can be described thus: Cytotoxicity in human MCF-7 FLV1000 cells assessed as cell viability at […] uM incubated for 24 hrs by MTT assay. The series is classed as cell-based. The conditions noted are these: read-out: Activity. On the technique in general: Tetrazolium dyes change colour on reduction, which living cells bring about.
Series [2] is described as follows: Inhibition of P-gp in human MCF7/DX1 cells assessed as increase in calcein-AM accumulation incubated for 10 mins by flow cytometry. Format: cell-based. As to conditions: MCF7/DX1, 10 min. Put shortly:
(§1)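 MCF-7/DX1 cells (125,000, in suspension) were incubated at 37 °C for 10 min in BME containing 0.5 μM calcein-AM (final) plus increasing compound concentrations, with DMSO held at 5%. GF120918 1 μM served as positive control. IC50 was taken from mean fluorescence; triplicate.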

Series [3] has as its target T1, Broad substrate specificity ATP-binding cassette transporter ABCG2 (Homo sapiens, UniProt Q9UNQ0).
T1 sequence (Q9UNQ0 whole entry): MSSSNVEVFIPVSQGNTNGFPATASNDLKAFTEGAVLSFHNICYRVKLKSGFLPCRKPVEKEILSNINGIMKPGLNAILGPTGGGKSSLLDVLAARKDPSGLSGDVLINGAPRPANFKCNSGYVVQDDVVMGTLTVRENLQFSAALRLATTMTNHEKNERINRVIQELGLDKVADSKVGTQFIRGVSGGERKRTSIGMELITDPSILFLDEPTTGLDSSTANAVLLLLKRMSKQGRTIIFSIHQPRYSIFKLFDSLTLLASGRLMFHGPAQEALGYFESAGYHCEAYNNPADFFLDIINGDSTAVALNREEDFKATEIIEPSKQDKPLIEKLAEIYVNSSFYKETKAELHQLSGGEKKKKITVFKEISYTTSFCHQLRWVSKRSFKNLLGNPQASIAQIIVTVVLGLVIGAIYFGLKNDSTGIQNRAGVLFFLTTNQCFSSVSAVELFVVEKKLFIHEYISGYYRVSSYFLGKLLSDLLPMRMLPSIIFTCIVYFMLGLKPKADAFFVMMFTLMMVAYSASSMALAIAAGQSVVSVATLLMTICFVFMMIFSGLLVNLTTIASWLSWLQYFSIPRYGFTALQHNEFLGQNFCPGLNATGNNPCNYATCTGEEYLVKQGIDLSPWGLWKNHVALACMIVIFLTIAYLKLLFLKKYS
Description: Inhibition of human ABCG2 expressed in Sf9 cell membranes assessed as reduction in [125I]-IAAP binding incubated for 20 mins under UV light irradiation and measured after 30 mins by densitometry based photo-affinity labeling assay. Put shortly: (§2)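 Crude Sf9 membranes, from baculovirus infection expressing P-gp (25 µg) or ABCG2 (40 µg), were preincubated 10 min at room temperature in the dark. Buffer was 50 mM Tris pH 7.5 with 1% aprotinin, 1 mM DTT and 2 mM AEBSF. Additions were compound (in DMSO) and [125I]-IAAP, ~2200 Ci/mmol. Controls were 2.5% DMSO and GF120918 (10 µM for P-gp, 20 µM for ABCG2). Samples were UV-irradiated at 365 nm for 20 min on ice, then held 30 min in Laemmli buffer. Bands were resolved on 7.5% SDS-PAGE, autoradiographed and quantified as % of DMSO control to give IC50.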

In series [4] the target is ATP-dependent translocase ABCB1 (Homo sapiens, UniProt P08183). Description: Inhibition of human MDR1 expressed in Sf9 cell membranes assessed as reduction in [125I]-IAAP binding incubated for 20 mins under UV light irradiation and measured after 30 mins by densitometry based photo-affinity labeling assay. The essentials:
as §2

Series [5] is described as follows: Cytotoxicity in human MCF7/DX1 cells assessed as cell viability at 2.3 uM incubated for 24 hrs by MTT assay. The series is classed as cell-based. The conditions noted are these: read-out: Activity. Put shortly: (§3)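 MTT viability assay on MCF-7/FLV1000 (ABCG2-overexpressing, grown with 1000 nM flavopiridol) and MCF-7/DX1 (P-gp-overexpressing, grown with 1 μM doxorubicin) cells. Cells were exposed for 24 h to increasing dimer concentrations. Viability is the absorbance of treated cells relative to untreated cells.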

The target in series [6] is T1, Broad substrate specificity ATP-binding cassette transporter ABCG2. The series can be described thus: Inhibition of ABCG2 in human MCF7/FLV1000 cells assessed as increase in mitoxantrone accumulation incubated for 30 mins by flow cytometry.
The nature of series [7]: Cytotoxicity in human MCF-7 FLV1000 cells assessed as cell viability at 40 uM incubated for 24 hrs by MTT assay. The series is classed as cell-based. The conditions noted are these: read-out: Activity. The essentials: as §3
Series [8] is described as follows: Cytotoxicity in human MCF7/DX1 cells assessed as cell viability at 2 uM incubated for 24 hrs by MTT assay. The series is classed as cell-based. The conditions noted are these: read-out: Activity. Put shortly: as §3
The species named for series [9] is Homo sapiens. The series can be described thus: Inhibition of P-gp in human MCF7/DX1 cells assessed as increase in calcein-AM accumulation at 400 uM incubated for 10 mins by flow cytometry. Format: cell-based. Put shortly:
as §1

In series [10] the target is T1, Broad substrate specificity ATP-binding cassette transporter ABCG2. The series can be described thus: Inhibition of ABCG2 in human MCF7/FLV1000 cells assessed as increase in mitoxantrone accumulation at 200 uM incubated for 30 mins by flow cytometry. The conditions noted are these: 0.5 h. Background: Flow cytometry measures light scatter and fluorescence of single cells or particles in a stream.

Series [11] has the same target. Description: Inhibition of ABCG2 in human MCF7/FLV1000 cells assessed as increase in mitoxantrone accumulation at 400 uM incubated for 30 mins by flow cytometry. As to conditions: 0.5 h.
For series [12], the species on record is Homo sapiens. Description: Inhibition of P-gp in human MCF7/DX1 cells assessed as increase in calcein-AM accumulation at 500 uM incubated for 10 mins by flow cytometry. Format: cell-based. The essentials: as §1

ATP-dependent translocase ABCB1, sequence (P08183 whole entry): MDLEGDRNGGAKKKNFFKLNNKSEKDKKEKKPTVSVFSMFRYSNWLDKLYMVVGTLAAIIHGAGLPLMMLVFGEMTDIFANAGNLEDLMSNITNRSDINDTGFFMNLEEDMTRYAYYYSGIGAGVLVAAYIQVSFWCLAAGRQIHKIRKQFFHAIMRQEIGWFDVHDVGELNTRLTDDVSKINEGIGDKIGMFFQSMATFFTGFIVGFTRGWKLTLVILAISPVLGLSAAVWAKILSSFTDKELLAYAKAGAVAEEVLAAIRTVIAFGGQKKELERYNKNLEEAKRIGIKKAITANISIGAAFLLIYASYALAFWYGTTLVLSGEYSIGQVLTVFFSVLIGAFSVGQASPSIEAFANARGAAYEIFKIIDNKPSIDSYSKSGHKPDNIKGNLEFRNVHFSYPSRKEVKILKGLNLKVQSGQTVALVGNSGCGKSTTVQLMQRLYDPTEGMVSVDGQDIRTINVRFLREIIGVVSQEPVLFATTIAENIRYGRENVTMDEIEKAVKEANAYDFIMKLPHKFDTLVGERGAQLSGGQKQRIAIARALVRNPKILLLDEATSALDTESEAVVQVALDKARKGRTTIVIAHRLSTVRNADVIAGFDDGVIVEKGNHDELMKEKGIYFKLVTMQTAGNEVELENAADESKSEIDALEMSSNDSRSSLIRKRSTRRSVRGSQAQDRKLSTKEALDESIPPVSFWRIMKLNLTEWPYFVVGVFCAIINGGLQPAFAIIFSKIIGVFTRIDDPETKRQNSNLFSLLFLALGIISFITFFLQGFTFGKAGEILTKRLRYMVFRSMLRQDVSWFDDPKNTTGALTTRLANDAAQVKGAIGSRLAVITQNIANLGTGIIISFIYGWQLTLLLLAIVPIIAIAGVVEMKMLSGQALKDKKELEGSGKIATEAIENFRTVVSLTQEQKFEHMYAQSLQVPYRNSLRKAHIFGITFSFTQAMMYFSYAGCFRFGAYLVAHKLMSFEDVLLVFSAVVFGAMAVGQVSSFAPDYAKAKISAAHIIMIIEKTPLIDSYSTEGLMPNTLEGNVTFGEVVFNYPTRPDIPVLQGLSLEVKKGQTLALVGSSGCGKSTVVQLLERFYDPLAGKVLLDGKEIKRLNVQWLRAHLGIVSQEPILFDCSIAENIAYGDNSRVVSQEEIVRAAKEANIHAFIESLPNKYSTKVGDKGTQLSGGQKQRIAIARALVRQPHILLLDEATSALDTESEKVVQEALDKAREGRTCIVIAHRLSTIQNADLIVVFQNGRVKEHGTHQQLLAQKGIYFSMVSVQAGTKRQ

Regarding `Cc1cn([C@H]2C[C@H](N=[N+]=[N-])[C@@H](COC(=O)CCCCCCCCCCC(=O)OC[C@H]3O[C@@H](n4cc(C)c(=O)[nH]c4=O)C[C@@H]3N=[N+]=[N-])O2)c(=O)[nH]c1=O`, the viability at 24 h, 11.5 µM in [1] was greater than 95%. In addition, the IC50 (as a rule, the concentration needed to halve the response being measured) was 2300 nM in series [2], 4.3 µM in series [3], 9.3 µM in [4] and 11.5 µM in series [6]. In addition, the “inhibition (INH)” value is on record as “Dose-dependent effect” in [3] (human, 20 min) and “Dose-dependent effect” in [4] (human, 20 min). Besides, in series [5], the viability at 24 h, 2.3 µM is greater than 95%.
As for `Cc1cn([C@H]2C[C@H](N=[N+]=[N-])[C@@H](COC(=O)CCCCCCCCC(=O)OC[C@H]3O[C@@H](n4cc(C)c(=O)[nH]c4=O)C[C@@H]3N=[N+]=[N-])O2)c(=O)[nH]c1=O`, the results for the IC50 in [2] and in series [6] were 11300 nM and 28.2 µM, respectively.
On to `Cc1cn([C@H]2C[C@H](N=[N+]=[N-])[C@@H](COC(=O)CCCCCCCCCCCCC(=O)OC[C@H]3O[C@@H](n4cc(C)c(=O)[nH]c4=O)C[C@@H]3N=[N+]=[N-])O2)c(=O)[nH]c1=O`, for which, in [7], the viability at 24 h, 40 µM is 60%. Further, in series [1], the viability at 24 h, 13.3 µM was greater than 95%. Moreover, the IC50 in series [2] was 2000 nM; in series [6], 13.3 µM. Moreover, in series [8], the viability at 24 h, 2 µM is greater than 95%.
As for `Cc1cn([C@H]2C[C@H](N=[N+]=[N-])[C@@H](COC(=O)CCC(=O)OC[C@H]3O[C@@H](n4cc(C)c(=O)[nH]c4=O)C[C@@H]3N=[N+]=[N-])O2)c(=O)[nH]c1=O`, the inhibition result in [9] is “inactive”. In series [10], the “inhibition (INH)” value is “Not Active”.
As to `Cc1cn([C@H]2C[C@H](N=[N+]=[N-])[C@@H](COC(=O)CCCCCC(=O)OC[C@H]3O[C@@H](n4cc(C)c(=O)[nH]c4=O)C[C@@H]3N=[N+]=[N-])O2)c(=O)[nH]c1=O`, the IC50 in [2] was greater than 200000 nM. The “inhibition (INH)” value in [10] was “Not Active”.
`Cc1cn([C@H]2C[C@H](N=[N+]=[N-])[C@@H](CO)O2)c(=O)[nH]c1=O` [ZIDOVUDINE]: in [11], the “inhibition (INH)” value is “Not Active”. Moreover, in series [12], the inhibition entry is “inactive”.
